From ChEMBL document CHEMBL4680373, “Evaluation of 5-(Trifluoromethyl)-1,2,4-oxadiazole-Based Class IIa HDAC Inhibitors for Huntington's Disease” (ACS Med Chem Lett, 2021)
In brackets after ≈: the same amount, converted by molar mass.

Columns and labels:
Histone deacetylase 1 = Histone deacetylase 1 (Homo sapiens, UniProt Q13547); test: Inhibition of HDAC1 (unknown origin) using Ac-Arg-Gly-Lys(Ac) as substrate by fluorogenic assay
Histone deacetylase 8 = target: T1, Histone deacetylase 8 (Homo sapiens, UniProt Q9BY41); test: Inhibition of HDAC8 (unknown origin) using Boc-Lys(TFA) as substrate by fluorogenic assay
T1 sequence (Q9BY41 whole entry): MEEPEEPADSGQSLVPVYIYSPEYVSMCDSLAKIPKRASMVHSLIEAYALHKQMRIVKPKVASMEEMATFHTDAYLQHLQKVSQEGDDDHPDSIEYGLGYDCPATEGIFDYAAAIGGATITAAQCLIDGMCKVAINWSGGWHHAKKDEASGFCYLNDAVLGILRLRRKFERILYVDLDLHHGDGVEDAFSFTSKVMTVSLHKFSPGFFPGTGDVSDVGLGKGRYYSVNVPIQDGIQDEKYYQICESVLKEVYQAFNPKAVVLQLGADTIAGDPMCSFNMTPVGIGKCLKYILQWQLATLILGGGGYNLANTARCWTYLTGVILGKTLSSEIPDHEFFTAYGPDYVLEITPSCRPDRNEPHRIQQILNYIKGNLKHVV
In short: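 Biochemical HDAC isoform assay with the artificial fluorogenic substrate Boc-Lys-(TFA)-AMC, which is specific to class IIa enzymes and HDAC8. IC50 taken as the geometric mean of three experiments.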

[1] = Kinetic solubility of the compound; type: physicochemical; settings: read-out: Kinetic_solubility
[2] = Oral bioavailability in C57BL/6J mouse at 11.5 mg/kg administered via gavage by LC-MS/MS analysis; type: ADME, organism-based; settings: in vivo
In short: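 Fed male C57Bl/6 mice dosed once intravenously at 3.3 mg/kg and by oral gavage at 11.5 mg/kg. Compound levels were quantified to derive PK parameters.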

[3] = target: Sigma non-opioid intracellular receptor 1 (Homo sapiens) (UniProt Q99720); test: Displacement of [3H](+)-pentazocine from human sigma1 receptor at 10 uM incubated for 120 mins by radiometric scintillation counting analysis
Sigma non-opioid intracellular receptor 1 (Homo sapiens), sequence (Q99720 whole entry): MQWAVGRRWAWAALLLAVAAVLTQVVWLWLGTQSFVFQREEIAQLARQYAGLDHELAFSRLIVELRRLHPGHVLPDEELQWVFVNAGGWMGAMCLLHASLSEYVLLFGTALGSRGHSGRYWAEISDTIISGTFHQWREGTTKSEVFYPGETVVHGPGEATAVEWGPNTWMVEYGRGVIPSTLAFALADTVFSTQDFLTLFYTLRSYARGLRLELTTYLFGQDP
In short: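 Broad selectivity panel of binding, cellular, functional and enzymatic assays run by a contract lab. Each test was done at a single 10 μM concentration and reported as percent inhibition.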

Cytochrome P450 2C9 = Cytochrome P450 2C9 (Homo sapiens, UniProt P11712); test: Inhibition of CYP2C9 in human liver microsomes using diclofenac as substrate incubated for 15 mins by LC-MS/MS analysis; type: ADME
Cytochrome P450 2C9, sequence (P11712 whole entry): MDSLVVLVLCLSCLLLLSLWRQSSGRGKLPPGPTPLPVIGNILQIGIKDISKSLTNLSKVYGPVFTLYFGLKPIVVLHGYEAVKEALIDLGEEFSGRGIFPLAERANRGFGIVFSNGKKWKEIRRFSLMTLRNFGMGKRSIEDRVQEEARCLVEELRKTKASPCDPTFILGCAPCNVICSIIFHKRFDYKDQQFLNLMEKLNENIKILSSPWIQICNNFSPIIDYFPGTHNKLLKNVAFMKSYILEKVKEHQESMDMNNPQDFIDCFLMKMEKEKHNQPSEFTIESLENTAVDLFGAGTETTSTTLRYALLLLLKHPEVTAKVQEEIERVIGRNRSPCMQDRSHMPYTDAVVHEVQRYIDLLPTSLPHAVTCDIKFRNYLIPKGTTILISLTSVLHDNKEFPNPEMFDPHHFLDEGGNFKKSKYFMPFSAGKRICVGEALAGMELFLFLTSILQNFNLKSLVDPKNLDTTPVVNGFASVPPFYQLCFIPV

Cytochrome P450 2D6 = Cytochrome P450 2D6 (Homo sapiens, UniProt P10635); test: Inhibition of CYP2D6 in human liver microsomes using dextromethorphan as substrate incubated for 15 mins by LC-MS/MS analysis; type: ADME
Cytochrome P450 2D6, sequence (P10635 whole entry): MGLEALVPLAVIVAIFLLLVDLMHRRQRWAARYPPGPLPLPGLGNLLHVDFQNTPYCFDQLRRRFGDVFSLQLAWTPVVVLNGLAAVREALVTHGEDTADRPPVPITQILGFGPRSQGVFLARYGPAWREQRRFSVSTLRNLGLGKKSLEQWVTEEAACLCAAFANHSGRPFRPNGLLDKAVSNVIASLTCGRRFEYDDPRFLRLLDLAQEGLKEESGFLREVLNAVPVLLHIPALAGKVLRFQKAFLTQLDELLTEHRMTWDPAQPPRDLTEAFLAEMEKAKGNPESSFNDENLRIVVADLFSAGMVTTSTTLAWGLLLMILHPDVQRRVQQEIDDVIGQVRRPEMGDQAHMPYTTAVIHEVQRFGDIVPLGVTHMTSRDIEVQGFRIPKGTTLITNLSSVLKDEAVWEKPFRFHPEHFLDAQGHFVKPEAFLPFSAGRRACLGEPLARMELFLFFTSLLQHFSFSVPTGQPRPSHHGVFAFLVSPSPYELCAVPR

[4] = Metabolic stability of the compound in human plasma; type: ADME, cell-free
[5] = Metabolic stability of the compound in mouse blood; type: ADME, tissue-based
[6] = Stability of the compound in simulated gastric fluid at 10 uM at pH 1.2 incubated for 4 hrs by LC-MS/MS analysis
[7] = Tmax in C57BL/6J mouse blood at 11.5 mg/kg, po administered via gavage by LC-MS/MS analysis; type: ADME, organism-based
[8] = In vivo inhibition of Class 1/2B HDAC in C57BL/6J mouse brain assessed as increase in global pan-acetylation at 10 mg/kg, po administered via gavage measured after 2 hrs by dot blot technique; type: organism-based
In short: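 Mice received single oral gavage doses of 10, 30 or 100 mg/kg, and brains were sampled from 0.25 to 12 h. Brain compound levels were measured by LC-MS/MS. Dot blots read H4K12 acetylation normalized to histone H4, or pan-acetyl-lysine normalized to tubulin.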

[9] = In vivo inhibition of Class 1 HDAC in C57BL/6J mouse brain assessed as increase in histone H3/H4 acetylation administered orally via gavage measured after 2 hrs by western blot analysis; type: organism-based; settings: po, dose 10-100 mg/kg
In short: (§1)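 Brain samples were taken 2 h after single oral gavage doses (10, 30, 100 mg/kg). Western blots probed H3, H4 and tubulin acetylation, each normalized to its own total-protein band. Comparison was against samples taken 5 min after a 10 mg/kg dose.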

[10] = In vivo inhibition of Class 2B HDAC in C57BL/6J mouse brain assessed as increase in tubulin acetylation administered orally via gavage measured after 2 hrs by western blot analysis; type: organism-based; settings: po, dose 10-100 mg/kg; in short: as §1
[11] = Toxicity in CBAxC57BL/6J mouse assessed as effect on ataxia at 10 to 100 mg/kg, po bid for 14.5 days; type: organism-based; settings: in vivo, 348 h, dose 10-100 mg/kg, time 14.5 day
In short: (§2)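 R6/2 HD mice and wild-type littermates, male and female, were dosed orally b.i.d. at 10, 30 or 100 mg/kg or with vehicle for 14.5 days. Vehicle was 10% (w/v) hydroxypropyl-β-cyclodextrin in 50 mM citrate buffer. Body weight, body temperature, passive observations and active manipulation scores were recorded. Blood and brain were collected 2 h after the final dose.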

[12] = Toxicity in CBAxC57BL/6J mouse assessed as effect on straub tail at 10 to 100 mg/kg, po bid for 14.5 days; type: organism-based; settings: in vivo, 348 h, dose 10-100 mg/kg, time 14.5 day; in short: as §2
[13] = Toxicity in CBAxC57BL/6J mouse assessed as effect on stereotypy at 10 to 100 mg/kg, po bid for 14.5 days; type: organism-based; settings: in vivo, 348 h, dose 10-100 mg/kg, time 14.5 day; in short: as §2
[14] = Toxicity in CBAxC57BL/6J mouse assessed as effect on retropulsion at 10 to 100 mg/kg, po bid for 14.5 days; type: organism-based; settings: in vivo, 348 h, dose 10-100 mg/kg, time 14.5 day; in short: as §2
[15] = Toxicity in CBAxC57BL/6J mouse assessed as effect on flaccidity at 10 to 100 mg/kg, po bid for 14.5 days; type: organism-based; settings: in vivo, 348 h, dose 10-100 mg/kg, time 14.5 day; in short: as §2
[16] = Toxicity in CBAxC57BL/6J mouse assessed as effect on loss of paw pull at 10 to 100 mg/kg, po bid for 14.5 days; type: organism-based; settings: in vivo, 348 h, dose 10-100 mg/kg, time 14.5 day; in short: as §2
[17] = In vivo inhibition of Class 1/2B HDAC in CBAxC57BL/6J mouse brain assessed as increase in global pan-acetylation at >=10 mg/kg, po bid for 14.5 days by dot blot technique; type: organism-based; settings: 348 h, time 14.5 day
In short: (§3)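 R6/2 and wild-type littermate mice of both sexes were dosed orally b.i.d. for 14.5 days with 10, 30 or 100 mg/kg or vehicle (10% w/v hydroxypropyl-β-cyclodextrin in 50 mM citrate buffer). Half-brains were collected 2 h after the last dose. Dot blots measured global and H4K12 acetylation; Western blots measured H3, H4 and tubulin acetylation. Genotypes were pooled.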

[18] = In vivo inhibition of Class 1 HDAC in CBAxC57BL/6J mouse brain assessed as increase in H4K12 acetylation at 30 to 100 mg/kg, po bid for 14.5 days by dot blot technique; type: organism-based; settings: 348 h, dose 30-100 mg/kg, time 14.5 day; in short: as §3

Histone deacetylase 1, sequence (Q13547 whole entry): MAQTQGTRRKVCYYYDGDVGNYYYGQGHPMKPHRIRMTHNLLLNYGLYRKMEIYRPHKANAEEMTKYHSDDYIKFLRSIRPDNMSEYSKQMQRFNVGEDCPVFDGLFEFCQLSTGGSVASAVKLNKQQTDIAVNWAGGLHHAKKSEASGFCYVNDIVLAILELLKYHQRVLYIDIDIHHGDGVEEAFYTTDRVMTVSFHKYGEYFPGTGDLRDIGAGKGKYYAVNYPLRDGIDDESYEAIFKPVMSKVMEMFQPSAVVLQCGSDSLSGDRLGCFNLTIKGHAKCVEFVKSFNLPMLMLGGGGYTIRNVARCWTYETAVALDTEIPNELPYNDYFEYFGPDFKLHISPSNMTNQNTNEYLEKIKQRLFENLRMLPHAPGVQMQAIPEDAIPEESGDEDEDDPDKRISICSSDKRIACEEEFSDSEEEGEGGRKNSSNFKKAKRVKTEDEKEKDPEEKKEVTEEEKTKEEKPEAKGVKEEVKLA

IC50 (Histone deacetylase 1): 17 µM | IC50 (Histone deacetylase 8): 2 µM | solubility kinetic [1]: 166 µM (≈ 63.5 µg/mL) | bioavailability [2]: 100% | inhibition [3]: > 50% | IC50 (Cytochrome P450 2C9): > 50 µM | IC50 (Cytochrome P450 2D6): > 50 µM | Stabilty [4]: Stable | Stabilty [5]: Stable | Tmax [7]: 30 min
Structure (SMILES): C[C@H](CN1CCC[C@@H]1C)NC(=O)c1ccc(-c2noc(C(F)(F)F)n2)cc1
Stability [6]: Stable | Activity [8]: Toxic | Activity [9]: Toxic | Activity [10]: Toxic | Activity [11]: Non-Toxic | Activity [12]: Non-Toxic | Activity [13]: Non-Toxic | Activity [14]: Non-Toxic | Activity [15]: Non-Toxic | Activity [16]: Non-Toxic | Activity [17]: Toxic | Activity [18]: Toxic
